Among the data in ChEMBL document CHEMBL1124808, “The synthesis and antiallergy activity of 1-(aryloxy)-4-(4-arylpiperazinyl)-2-butanol derivatives” (1990) are PFA and ED50 values, retold here.

Holding throughout (type): functional
Assay [1] deals with Rattus norvegicus. Nature of the assay: Percent change in volume of foot edema of test compound to that of positive control was determined at a dose of 10 mg/kg in rat; […].
In assay [2] the test system is Rattus norvegicus. The assay is described as follows: Percent change in volume of foot edema of test compound to that of positive control was determined at a dose of 31.6 mg/kg in rat; […]/-69.
In assay [3] the test system is Rattus norvegicus. Nature of the assay: Oral Antiallergic activity in the passive foot anaphylaxis (PFA) assay of various amines at the dose of 3.16 mg/kg; -33/-84.
The subject of assay [4] is Rattus norvegicus. Nature of the assay: Percent change in volume of foot edema of test compound to that of positive control was determined at a dose of 10 mg/kg in rat; -9/-80.
Assay [5] has as its system Rattus norvegicus. The assay is described as follows: Percent change in volume of foot edema of test compound to that of positive control was determined at a dose of 31.6 mg/kg in rat; -61/-63.
The test system of assay [6] is Rattus norvegicus. Nature of the assay: Oral Antiallergic activity in the passive foot anaphylaxis (PFA) assay of various amines at the dose of 3.16 mg/kg; -38/-78.
The subject of assay [7] is Rattus norvegicus. Nature of the assay: Percent change in volume of foot edema of test compound to that of positive control was determined at a dose of 31.6 mg/kg in rat; -75/-83.
For assay [8], the system named is Rattus norvegicus. The assay is described as follows: Percent change in volume of foot edema of test compound to that of positive control was determined at a dose of 10 mg/kg in rat; -61/-88.
Assay [9] relates to Rattus norvegicus. The assay is described as follows: Percent change in volume of foot edema of test compound to that of positive control was determined at a dose of 31.6 mg/kg in rat; -23/-81.
The test system of assay [10] is Rattus norvegicus. Nature of the assay: Percent change in volume of foot edema of test compound to that of positive control was determined at a dose of 10 mg/kg in rat; -11/-65.
The subject of assay [11] is Rattus norvegicus. The assay is described as follows: Percent change in volume of foot edema of test compound to that of positive control was determined at a dose of 31.6 mg/kg in rat; -66/-66.
The test system of assay [12] is Rattus norvegicus. The assay is described as follows: Percent change in volume of foot edema of test compound to that of positive control was determined at a dose of 31.6 mg/kg in rat; -35/-69.
Assay [13] has as its system Rattus norvegicus. The assay is described as follows: Percent change in volume of foot edema of test compound to that of positive control was determined at a dose of 31.6 mg/kg in rat; -17/-70.
The subject of assay [14] is Rattus norvegicus. Nature of the assay: Percent change in volume of foot edema of test compound to that of positive control was determined at a dose of 10 mg/kg in rat; +14/-44.
The test system of assay [15] is Rattus norvegicus. Nature of the assay: Percent change in volume of foot edema of test compound to that of positive control was determined at a dose of 31.6 mg/kg in rat; -48/-84.
For a further assay, the species on record is Cavia porcellus. Nature of the assay: Dose that protects 50% of guinea pig from collapse was determined in guinea pig anaphylaxis assay. Conditions: read-out: PD50. In outline:
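Guinea pigs dosed by gavage (10 mL/kg) with compound in 0.5% Tween 80/water; reference theophylline 100 mg/kg po. At 1–24 h, exposed in chamber to aerosolized 1% (w/v) egg albumin at 10 L air/min for up to 5 min; protected if no collapse within 5 min. PD50 by Litchfield and Wilcoxon.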

The test system of assay [16] is Rattus norvegicus. Nature of the assay: Percent change in volume of foot edema of test compound to that of positive control was determined at a dose of 10 mg/kg in rat; -34/-78.
Assay [17] deals with Rattus norvegicus. The assay is described as follows: Percent change in volume of foot edema of test compound to that of positive control was determined at a dose of 31.6 mg/kg in rat; -88/-75.
The subject of assay [18] is Rattus norvegicus. The assay is described as follows: Percent change in volume of foot edema of test compound to that of positive control was determined at a dose of 31.6 mg/kg in rat; -54/-44.
For assay [19], the system named is Rattus norvegicus. Nature of the assay: Percent change in volume of foot edema of test compound to that of positive control was determined at a dose of 10 mg/kg in rat; -10/-44.
In assay [20] the test system is Rattus norvegicus. Nature of the assay: Percent change in volume of foot edema of test compound to that of positive control was determined at a dose of 31.6 mg/kg in rat; 39/-78.
The test system of assay [21] is Rattus norvegicus. The assay is described as follows: Percent change in volume of foot edema of test compound to that of positive control was determined at a dose of 31.6 mg/kg in rat; -40/-81.
Assay [22] concerns Rattus norvegicus. Nature of the assay: Percent change in volume of foot edema of test compound to that of positive control was determined at a dose of 3.16 mg/kg in rat; -50/-84.
For assay [23], the system named is Rattus norvegicus. The assay is described as follows: Percent change in volume of foot edema of test compound to that of positive control was determined at a dose of 31.6 mg/kg in rat; -83/-69.
Assay [24] has as its system Rattus norvegicus. Nature of the assay: Percent change in volume of foot edema of test compound to that of positive control was determined at a dose of 10 mg/kg in rat; -53/-76.
The subject of assay [25] is Rattus norvegicus. Nature of the assay: Percent change in volume of foot edema of test compound to that of positive control was determined at a dose of 3.16 mg/kg in rat; -36/-80.
In assay [26] the test system is Rattus norvegicus. Nature of the assay: Percent change in volume of foot edema of test compound to that of positive control was determined at a dose of 31.6 mg/kg in rat; -78/-69.
In assay [27] the test system is Rattus norvegicus. Nature of the assay: Percent change in volume of foot edema of test compound to that of positive control was determined at a dose of 10 mg/kg in rat; -55/-63.
The subject of assay [28] is Rattus norvegicus. Nature of the assay: Percent change in volume of foot edema of test compound to that of positive control was determined at a dose of 31.6 mg/kg in rat; -15/-60.

Take `Cc1cc(OCC(O)CCN2CCN(c3ccccc3)CC2)ccc1Cl` (stereo unspecified): the values for the PFA with Rattus norvegicus [1], in the assay with Rattus norvegicus [2] and in the assay on Rattus norvegicus [3] were -45, -71 and -33, respectively.
As for `OC(CCN1CCN(c2ccc(Cl)c(Cl)c2)CC1)COc1ccccc1` (stereo unspecified), the results for the PFA in the assay on Rattus norvegicus [4] and in the assay with Rattus norvegicus [5] were -9 and -61, respectively.
Turning to `CC(=O)c1ccc(N2CCN(CCC(O)COc3ccc(Cl)cc3)CC2)cc1` (stereo unspecified), the PFA in the assay on Rattus norvegicus [6] was -38; with Rattus norvegicus [7] it was -75; with Rattus norvegicus [8], -61.
For the compound `OC(COc1ccccc1)CN1CCN(c2ccccc2)CC1` (stereo unspecified), the PFA in the assay with Rattus norvegicus [9] was -23.
Turning to `Cc1ccc(OCC(O)CCN2CCN(c3ccccc3)CC2)cc1` (stereo unspecified), the PFA in the assay with Rattus norvegicus [10] is recorded as -11; in the assay on Rattus norvegicus [11] it was -66.
In the assay with Rattus norvegicus [12], `OC(CCN1CCN(c2ccccc2)CC1)COc1cccc2ccccc12` (stereo unspecified) had a PFA of -35.
For the compound `OC(CCOc1ccccc1)CN1CCN(c2ccccc2)CC1` (stereo unspecified), the PFA in the assay on Rattus norvegicus [13] is -17.
With `Cc1cc(C)cc(OCC(O)CCN2CCN(c3ccccc3)CC2)c1` (stereo unspecified), the values for the PFA in the assay with Rattus norvegicus [14] and in the assay on Rattus norvegicus [15] were 14 and -48, respectively.
With `OC(CCN1CCN(c2ccccc2)CC1)COc1ccccc1` (stereo unspecified), the ED50 in the assay listed under Cavia porcellus stood at 40 mg/kg. In addition, the PFA in the assay on Rattus norvegicus [16] was -34; in the assay with Rattus norvegicus [17] it was -88.
On to `COc1ccc(OCC(O)CCN2CCN(c3ccccc3)CC2)cc1` (stereo unspecified), for which the PFA in the assay with Rattus norvegicus [18] is -54; in the assay with Rattus norvegicus [19], -10.
For `OC(CCN1CCN(c2cccc(C(F)(F)F)c2)CC1)COc1ccccc1` (stereo unspecified), the PFA with Rattus norvegicus [20] is 39.
For `c1ccc(OCCN2CCN(c3ccccc3)CC2)cc1`, in the assay with Rattus norvegicus [21], the PFA is -40.
As for `OC(CCN1CCN(c2ccccc2)CC1)COc1ccc(Cl)cc1` (stereo unspecified), the PFA with Rattus norvegicus [22] is -50; with Rattus norvegicus [23], -83; with Rattus norvegicus [24], -53. Further, the ED50 in the assay filed under Cavia porcellus stood at 6.69 mg/kg.
For the compound `OC(CCN1CCN(c2ccc(F)cc2)CC1)COc1ccc(Cl)cc1` (stereo unspecified), the PFA with Rattus norvegicus [25] is recorded as -36; with Rattus norvegicus [26] it was -78; with Rattus norvegicus [27], -55.
`CN(C)CCOC(c1ccccc1)c1ccccc1` [DIPHENHYDRAMINE]: the PFA with Rattus norvegicus [28] is on record as -15. Moreover, the ED50 in the assay filed under Cavia porcellus worked out at 23.3 mg/kg.
